Assay outcomes as filed in PubChem.
Most compounds without a hit are left out; they make up all but 1.9% or so of the library.
NR2E3 ag-1 = agonists of human NR2E3 nuclear receptor | Q9Y5X4 | CHO-S Gal4-NCOR/VP16-NR2E3 two-hybrid, luciferase | inhibition of corepressor binding, % at 3.98 µM | hit rate 0.35% among 360,000 | AID 602229;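 active = inhibition above the mean of all tested compounds plus 3 SD, cut at about 70% in these data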;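 also: 0% = DMSO with NR2E3 transfected cells and 100% = cells lacking NR2E3 construct; higher means lower luciferase signal from less NR2E3 corepressor binding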
Target sequence (Q9Y5X4 whole entry, looked up, the tested form may be a part): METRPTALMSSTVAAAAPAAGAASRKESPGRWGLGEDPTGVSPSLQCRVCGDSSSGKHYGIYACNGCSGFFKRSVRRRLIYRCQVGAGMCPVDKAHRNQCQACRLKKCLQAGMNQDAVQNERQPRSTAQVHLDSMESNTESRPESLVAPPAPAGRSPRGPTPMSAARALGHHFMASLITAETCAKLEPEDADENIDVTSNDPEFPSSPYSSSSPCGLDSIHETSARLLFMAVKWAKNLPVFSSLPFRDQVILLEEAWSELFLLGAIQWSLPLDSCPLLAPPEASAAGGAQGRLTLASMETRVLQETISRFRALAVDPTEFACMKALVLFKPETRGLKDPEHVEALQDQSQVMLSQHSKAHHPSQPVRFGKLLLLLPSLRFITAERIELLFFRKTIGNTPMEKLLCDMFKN
PG9 binder = small molecules binding HIV-1 gp120 antibody PG9; TR-FRET gp120-PG9 antibody binding; inhibition, % at 6.7 µM; hit rate 0.43% among 360,000; AID 624416; in the data active = inhibition above about 8.5%
MT1-MMP act inh = blocks activation of human MT1-MMP; P50281; HT1080 RFP-PRO-GFP cells, GFP/RFP ratio fluorescence, overnight; percent of plate control window, DMSO zero; GFP/RFP ratio change, % at 20 µM; hit rate 0.061% among 360,000;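 active = GFP/RFP ratio change of at least 30% with cell ATP level not reduced by more than half and red fluorescence within 50% of control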
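Assay system: HT1080 RFP-PRO-GFP cells. Benchmarks: DMSO vehicle wells and RFP-L50D-GFP reporter cell wells. Times: overnight cell settling, then overnight compound exposure, 37 °C, 5% CO2. Compound: 20 µM single dose, 1% DMSO. Read-out basis: GFP/RFP fluorescence ratio.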
SKN-1 inh = inhibitors of C. elegans SKN-1; C. elegans VP596 Pgst-4::GFP/RFP ratio, acrylamide-induced, 24 h; inhibition, % at 21.8 µM; hit rate 0.49% among 360,000;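 active = interference check ratio from 0.5 to 1.5 plus GFP to RFP signal ratio inhibition reaching or exceeding a fixed threshold, cut at about 30% in these data, passing the limit was not always enough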
NR2E3 ag-2 = agonists of human nuclear receptor NR2E3; inhibition of corepressor binding, % at 4.78 µM; GST-NR2E3/biotin-RetCOR TR-FRET, 1536-well; Q9Y5X4; hit rate 0.12% among 320,000;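 active = percent inhibition above the cutoff of mean plus 3 SD of all tested compounds, set per screening campaign, cut at about 20% in these data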;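 also: 0% = DMSO wells and 100% = biotin wells as full block of FRET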
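Material: NR2E3–RetCOR corepressor complex / Amount: 1.35 nM GST-NR2E3 / Medium: Tris pH 7.5 / Compound: single nominal compound dose of 4.8 µM / Incubation: 5 h at 4 °C / Technique: TR-FRET, Eu(K)-anti-GST donor, streptavidin-D2 acceptor, ex 340, em 617/671 nm / Read-out basis: percent loss of FRET ratio relative to control wells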
NR1D1 modulator = modulators of human Rev-erb alpha DNA binding; activity, % at 10 µM; P20393; hit rate 0.79% among 370,000; Rev-erbα–FITC-DNA binding, fluorescence polarization, 90 min; AID 1259318;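 active = activity above about 14%, limit read from the data; passing the limit was not always enough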;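 also: 0% = DMSO wells with 35 nM protein and 100% = DMSO wells with 750 nM protein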
Rev-erbA confirm = Rev-erb alpha (human) modulation, hit confirmation. shares compounds with NR1D1 modulator. Rev-erb alpha FITC-DNA binding, fluorescence polarization, 90 min. activation, % at 25 µM. hit rate 61% among 3,000;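 active = activation at or above a set limit, or at least 3 SD above the negative control mean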;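 also: 0% = 35 nM protein with DMSO and 100% = 750 nM protein high control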
RORg DNA counter = affects RORgamma DNA binding in a Rev-erb alpha counter-screen | purified RORgamma protein-FITC-DNA binding, fluorescence polarization | shares compounds with NR1D1 modulator | hit rate 8% among 910 | IC50, µM;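 active = Compounds whose fitted half-maximal concentration for disrupting protein-DNA binding is below 10 micromolar; the record names Rev-erb in its text, so the target is in doubt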
Active calls of the source: *; i = inactive; x = no result given.

SMILES | NR2E3 ag-1 | PG9 binder | MT1-MMP act inh | SKN-1 inh | NR2E3 ag-2 | NR1D1 modulator | Rev-erbA confirm | others
COc1ccccc1CNC(=O)CSc1nc(N)c(C#N)c(-c2cccs2)c1C#N | 0 | 1 | 2 | 11 | -1 | 35* | 25*
O=C(CSc1nnc2ccccn12)Nc1ccc2c(c1)OCO2 | -12 | -1 | 1 | -2 | -2 | 5 | x
COC(=O)Nc1cc(C)nc2ccccc12 | 18 | 1 | x | 5 | 2 | -1 | x
CC(NS(=O)(=O)c1cccc(Cl)c1)C(=O)Nc1ccc(-c2nc3ccccc3s2)cc1 (stereo unspecified) | -122 | 0 | 14 | 22 | 1 | 30* | 10
Cc1ccc(S(=O)(=O)N2CCN(C(=O)CNC(=O)c3sc4ccccc4c3Cl)CC2)cc1 | -3 | 0 | 1 | -8 | 2 | 23* | 5
CCOc1ccc2cc(C#N)c(SCC(=O)NC(C)CC)nc2c1 (stereo unspecified) | x | x | x | x | 2 | x | x
CCCCCCCCN1C(=O)[C@@H](CC(=O)NCC23CC4CC(CC(C4)C2)C3)C[C@@]2(C(=O)OC)C1=C[C@H](C(C)(C)C)O[C@@H]2C | x | 0 | x | x | x | 3 | x
COC(=O)c1ccc(S(=O)(=O)N2CCC(NC(=O)CCC3CCCC3)CC2)cc1 | x | x | x | x | x | -2 | x
COc1ccccc1-c1cccc2[nH]c3c(c12)CCN1C(=O)[C@H]2[C@H](C)ON(C)[C@H]2C[C@@H]31 | x | 1 | x | x | x | 0 | x
Cc1ccc(CNC(=O)c2nnn(CC(=O)Nc3cccc(C)c3C)c2N)cc1 | 18 | -1 | 1 | 30 | -2 | 27* | 22*
O=C(CSc1nc2ccccc2c(=O)n1-c1ccc(F)cc1)Nc1cc(S(=O)(=O)N2CCOCC2)ccc1Cl | -11 | -1 | 1 | -3 | -1 | 65* | 34* | RORg DNA counter=>40
O=C(CSc1nc(-c2ccco2)cc(C(F)(F)F)n1)NC1CCCCCCC1 | 8 | 1 | -9 | 37* | -6 | 25* | 14
COc1ccc(-n2nc(C(=O)NCC(=O)NCc3ccc(F)cc3)c3ccccc3c2=O)c(OC)c1 | -43 | 0 | 8 | -40 | x | 27* | 2
Cc1ccc(S(=O)(=O)N(C)c2ccc(OCC(=O)Nc3nc4c(ccc5ccccc54)s3)cc2)cc1 | -36 | -2 | 0 | 16 | -1 | 24* | 27*
Cc1ccc(NC(=O)CSc2nc3ccccc3nc2N2CCOCC2)c(C)c1 | -29 | 4 | -6 | -8 | 1 | 38* | 40* | RORg DNA counter=>40
C=CCN=C1NC(CCc2ccccc2)C(C(=O)OC)=C(C)N1Cc1cccc(C(F)(F)F)c1 (stereo unspecified) | x | 2 | x | x | x | -1 | x
CN(C)C(=O)CSc1nc(-c2cccs2)c(-c2cccs2)[nH]1 | -9 | 0 | 2 | 9 | 0 | 22* | 24*
COc1ccc(-n2nc(C(=O)NCC(=O)Nc3ccccn3)c3ccccc3c2=O)cc1 | -14 | 1 | -1 | 2 | -4 | 42* | 18*
CC(C)c1[nH]nc2c1C(c1ccc(Br)cc1)NC2=O (stereo unspecified) | x | 0 | x | x | x | -6 | x
CN1C(=O)c2cc(NC(=O)Nc3ccccc3)ccc2OC[C@H]2O[C@@H](CC(=O)NC3CCC3)CC[C@@H]21 | x | x | x | x | x | 49* | 29* | RORg DNA counter=>40
O=[N+]([O-])c1ccc2c(c1)CO[C@]21O[C@H](CCO)C[C@H](O)[C@H]1O | x | -2 | x | x | x | 1 | x
COc1cccc(-n2c([S-])c(C(=O)Nc3ccc(S(=O)(=O)N4CCOCC4)cc3)[n+]3cc(C(N)=O)ccc23)c1 | -6 | -2 | -16 | 4 | -2 | 62* | 63* | RORg DNA counter=i
Cc1ccc(CNC(=O)Cn2nnc(C(=O)Nc3cccc(C)c3C)c2N)cc1 | -43 | 3 | -2 | 16 | 2 | -3 | x
O=C(Nc1cc(S(=O)(=O)N2CCCCC2)ccc1O)c1ccccc1NS(=O)(=O)c1ccc(F)cc1 | 21 | -2 | 23 | -1 | -2 | 6 | x
Cc1nn(-c2ccc(Cl)c(Cl)c2)c(=O)c2ccccc12 | -36 | -1 | 8 | -22 | -4 | 48* | 41* | RORg DNA counter=>40
SMILES | NR2E3 ag-1 | PG9 binder | MT1-MMP act inh | SKN-1 inh | NR2E3 ag-2 | NR1D1 modulator | Rev-erbA confirm | others
COC(=O)Cn1cc(/C=C/c2cc[n+](C)cc2)c2ccccc21 | -6 | -3 | -149 | -22 | -7 | 55* | 63* | RORg DNA counter=>40
Cc1ccc(C(=O)Nc2nnc([C@H]3C[C@H](O)[C@@H](CO)O3)s2)cc1 | -35 | -1 | 0 | 3 | x | -6 | x
Cc1ccc(-n2c(SCC(=O)Nc3cc(C)on3)nc3ccccc3c2=O)cc1 | -14 | -4 | 7 | 11 | 2 | 10 | x
COc1ccc(NC(=O)c2cc(-c3ccc4c(c3)OCO4)on2)cc1 | -41 | -2 | 4 | 11 | -4 | 33* | 1
COc1ccc(-c2oc(=O)c3cc(OC)c(OC)cc3c2C#C[C@]2(O)CC[C@H]3[C@@H]4CCc5cc(OC)ccc5[C@H]4CC[C@@]32C)cc1 | -8 | -1 | 2 | 1 | x | 30* | 3
COC(=O)Cn1c(=NC(=O)c2cccc(OC)c2)sc2cc(OC)ccc21 | -48 | 0 | -1 | 3 | 1 | 31* | 23*
COc1ccccc1-n1cnc2sc(-c3ccccc3)cc2c1=O | -28 | 1 | 1 | 1 | 0 | 20* | 5
O=S(=O)(c1ccccc1)c1nnn2c1nc(NC1CCN(Cc3ccccc3)CC1)c1cc(Cl)ccc12 | -19 | -1 | 1 | 10 | 2 | 25* | 0
CC(=O)C1=C(c2ccccc2)OC(N)=C(C#N)C1c1ccccc1C (stereo unspecified) | 1 | -1 | -1 | -2 | 0 | 5 | x
COc1ccc(OC)c(C2C(C(=O)c3ccc(C)o3)=C(O)C(=O)N2c2cc(C)on2)c1 (stereo unspecified) | -8 | 2 | 5 | 1 | 4 | -4 | x
Cc1ccc(-n2c(N)c(C#N)c(-c3ccccc3)c(C#N)c2=O)cc1 | -3 | 2 | 1 | 4 | -4 | 22* | 62* | RORg DNA counter=i
COCOCCn1cc(CN2CCS(=O)(=O)N(Cc3ccc(-c4cccc(CO)c4)cc3)C(C(C)C)C2=O)nn1 (stereo unspecified) | 19 | -1 | 5 | 6 | x | -2 | x
O=C(Nc1ccccc1)c1ccc(-c2ccccc2Cl)o1 | 4 | -3 | 9 | -8 | 0 | 3 | x
CCc1ccc2n(-c3ccc(OC)cc3)c([S-])c(C(=O)Nc3cc(C)cc(C)c3)[n+]2c1 | -15 | 2 | -4 | 4 | 2 | 90* | 113* | RORg DNA counter=i
CN[C@H]1C[C@H]2c3[nH]c4cccc(-c5ccccc5)c4c3CCN2C[C@H]1[C@H](C)O | x | x | x | x | x | 0 | x
